Measured values as given in ChEMBL document CHEMBL5620366, “Design, synthesis and biological evaluation of peptidomimetic benzothiazolyl ketones as 3CLpro inhibitors against SARS-CoV-2” (Eur J Med Chem, 2023).

Tests used:
[1] = Oral bioavailability in ICR mouse at 20 mg/kg measured for 24 hrs by LC-MS/MS analysis; assay type: ADME, organism-based; settings: in vivo
Procedure, shortened: (§1)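 ICR mice, three per group, randomly assigned, received a single 20 mg/kg oral dose, with a parallel 10 mg/kg IV group for bioavailability. Blood was sampled at 0.25, 0.5, 1, 2, 4, 6, 8 and 24 h. Plasma was protein-precipitated with MeOH plus internal standard and quantified by LC-MS/MS. Parameters came from non-compartmental analysis.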

[2] = AUC (0 to infinity) in ICR mouse at 20 mg/kg, po measured for 24 hrs by LC-MS/MS analysis; assay type: ADME, organism-based; settings: in vivo; procedure, shortened: as §1
[3] = AUC (0 to t) in ICR mouse at 20 mg/kg, po measured for 24 hrs by LC-MS/MS analysis; assay type: ADME, organism-based; settings: in vivo; procedure, shortened: as §1
[4] = Cmax in ICR mouse at 20 mg/kg, po measured for 24 hrs by LC-MS/MS analysis; assay type: ADME, organism-based; settings: in vivo; procedure, shortened: as §1
[5] = Half life in ICR mouse at 20 mg/kg, po measured for 24 hrs by LC-MS/MS analysis; assay type: ADME, organism-based; settings: in vivo; procedure, shortened: as §1
[6] = AUC (0 to infinity) in ICR mouse at 10 mg/kg, iv measured for 24 hrs by LC-MS/MS analysis; assay type: ADME, organism-based; settings: in vivo
Procedure, shortened: (§2)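 Male/female unspecified ICR mice, three per group, randomly assigned, given a single intravenous dose of 10 mg/kg. Whole blood was drawn at 0.083, 0.25, 0.5, 1, 2, 4, 8 and 24 h. Plasma (20 μL) was precipitated with MeOH containing internal standard, then analysed by LC-MS/MS. Parameters came from non-compartmental analysis.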

[7] = AUC (0 to t) in ICR mouse at 10 mg/kg, iv measured for 24 hrs by LC-MS/MS analysis; assay type: ADME, organism-based; settings: in vivo; procedure, shortened: as §2
[8] = Half life in ICR mouse at 10 mg/kg, iv measured for 24 hrs by LC-MS/MS analysis; assay type: ADME, organism-based; settings: in vivo; procedure, shortened: as §2
[9] = biological target: Replicase polyprotein 1ab (Severe acute respiratory syndrome coronavirus 2, UniProt P0DTD1); test: Inhibition of recombinant SARS-CoV-2 3CLpro using Dacyl-KTSAVLQSGFRKME-Edans as substrate preincubated for 10 mins followed by substrate addition measured for 5 mins by FRET assay
[10] = Selectivity index, ratio of CC50 for African green monkey Vero E6 cells to EC50 for SARS-CoV-2 WIV04 infected in African green monkey Vero E6 cells; assay type: toxicity; settings: read-out: Ratio CC50/EC50
Vero C1008 = test: Cytotoxicity against African green monkey Vero E6 cells incubated for 48 hrs by Luminescent cell viability assay; assay type: toxicity, cell-based; settings: chlorocebus sabaeus, vero c1008, 48 h
Procedure, shortened: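 Vero E6 cells were seeded at 2.5 × 10³/well and grown 48 h, then exposed to compound at 0.5–200 μM for a further 48 h (n = 3). Viability was read by a luminescent cell-viability reagent after 10 min. Values came from curve fitting.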

SARS-CoV-2 = test: Antiviral activity against SARS-CoV-2 WIV04 infected in African green monkey Vero E6 cells assessed as reduction in viral replication preincubated cells for 1 hr followed by viral infection for 24 hrs by real-time fluorescence quantitative PCR method; assay type: functional, organism-based; settings: Severe acute respiratory syndrome coronavirus 2, WIV04, Vero C1008
[11] = biological target: Procathepsin L (Homo sapiens) (UniProt P07711); test: Inhibition of cathepsin L (unknown origin) using Z-FR-AMC at 20 uM as substrate measured for 10 mins by fluorescence based assay relative to control
Procathepsin L (Homo sapiens), sequence (P07711 114-333 limits assumed): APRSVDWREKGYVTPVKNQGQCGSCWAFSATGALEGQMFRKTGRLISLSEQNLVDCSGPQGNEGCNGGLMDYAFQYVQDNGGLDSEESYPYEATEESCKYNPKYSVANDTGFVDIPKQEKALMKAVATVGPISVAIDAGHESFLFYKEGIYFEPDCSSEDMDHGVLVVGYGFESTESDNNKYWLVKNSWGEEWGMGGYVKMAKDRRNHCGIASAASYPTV

[12] = biological target: Chymotrypsinogen A (Bos taurus) (UniProt P00766); test: Inhibition of bovine pancreatic alpha-chymotrypsin using N-succinyl-AAPF-AMC as substrate at 20 uM preincubated for 10 mins followed by substrate addition measured for 10 mins by fluorescence based assay relative to control; settings: time 20.0 min
Procedure, shortened: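 Chymotrypsin (5 nM final) was preincubated 10 min with 20 μM compound in PBS, pH 7.4. The reaction was started with N-succinyl-AAPF-AMC (10 μM final). Fluorescence (ex 380/em 460 nm) was read every 1 min for 10 min.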

Compound CC(C)(C)[C@H](NC(=O)C(F)(F)F)C(=O)N1[C@@H]2CC[C@@H](C2)[C@H]1C(=O)N[C@@H](C[C@@H]1CCNC1=O)C(=O)c1nc2ccccc2s1 has an F [1] of 47.25%, an AUC [2] of 2161 ng·h/mL and an AUCt [3] of 2155 ng·h/mL. It also gave a Cmax [4] of 1597 ng/mL, a t1/2 [5] of 54.6 min and an AUC [6] of 2284 ng·h/mL. The AUCt [7] was 2281 ng·h/mL, the t1/2 [8] was 28.2 min and the IC50 [9] was 110 nM.

CC(C)(C)[C@H](NS(=O)(=O)C(F)(F)F)C(=O)N1[C@@H]2CC[C@@H](C2)[C@H]1C(=O)N[C@@H](C[C@@H]1CCNC1=O)C(=O)c1nc2ccccc2s1 gave a selectivity ratio [10] of 429, a CC50 (Vero C1008) of 137000 nM and an EC50 (SARS-CoV-2) of 320 nM. The F [1] was 67.98%, the AUC [2] was 5153 ng·h/mL and the AUCt [3] was 5143 ng·h/mL. For the same compound, the Cmax [4] was 3342 ng/mL, the t1/2 [5] was 45.6 min and the AUC [6] was 3857 ng·h/mL. The AUCt [7] was 3783 ng·h/mL, the t1/2 [8] was 44.4 min and the IC50 [9] was 868 nM.

O=C1NCC[C@H]1C[C@H](NC(=O)[C@@H]1[C@H]2CC[C@H](C2)N1C(=O)[C@@H](NS(=O)(=O)C(F)(F)F)C12CC3CC(CC(C3)C1)C2)C(=O)c1nc2ccccc2s1 showed an inhibition [11] of 27%, an inhibition [12] of 55.8% and a selectivity ratio [10] of 300. The CC50 (Vero C1008) was 54000 nM, the EC50 (SARS-CoV-2) was 180 nM and the F [1] was 48.1%. The AUC [2] was 33207 ng·h/mL, the AUCt [3] was 32473 ng·h/mL and the Cmax [4] was 9327 ng/mL. The t1/2 [5] was 126 min, the AUC [6] was 34308 ng·h/mL and the AUCt [7] was 33780 ng·h/mL. For the same compound, the t1/2 [8] was 82.8 min and the IC50 [9] was 1650 nM.

Work on O=C1NCC[C@H]1C[C@H](NC(=O)[C@@H]1[C@H]2CC[C@H](C2)N1C(=O)[C@H](CC1CCCCC1)NS(=O)(=O)C(F)(F)F)C(=O)c1nc2ccccc2s1 yielded an IC50 [9] of 5140 nM.

Compound [2H]C([2H])([2H])C(=O)N[C@H](C(=O)N1[C@@H]2CC[C@@H](C2)[C@H]1C(=O)N[C@@H](C[C@@H]1CCNC1=O)C(=O)c1nc2ccccc2s1)C(C)(C)C has an IC50 [9] of 527 nM.

COc1ccc(C[C@H](NS(=O)(=O)C(F)(F)F)C(=O)N2[C@@H]3CC[C@@H](C3)[C@H]2C(=O)N[C@@H](C[C@@H]2CCNC2=O)C(=O)c2nc3ccccc3s2)cc1 showed an IC50 [9] of 5340 nM.

Work on CN(C)S(=O)(=O)N[C@H](C(=O)N1[C@@H]2CC[C@@H](C2)[C@H]1C(=O)N[C@@H](C[C@@H]1CCNC1=O)C(=O)c1nc2ccccc2s1)C(C)(C)C yielded an IC50 [9] of 584 nM.

CC(C)(F)C(=O)N[C@H](C(=O)N1[C@@H]2CC[C@@H](C2)[C@H]1C(=O)N[C@@H](C[C@@H]1CCNC1=O)C(=O)c1nc2ccccc2s1)C(C)(C)C gave an IC50 [9] of 1270 nM.

In the case of CC(C)(C)OC[C@H](NS(=O)(=O)C(F)(F)F)C(=O)N1[C@@H]2CC[C@@H](C2)[C@H]1C(=O)N[C@@H](C[C@@H]1CCNC1=O)C(=O)c1nc2ccccc2s1, the IC50 [9] is reported as 2740 nM.

Work on CC(C)(C)OC(=O)N[C@H](C(=O)N1[C@@H]2CC[C@@H](C2)[C@H]1C(=O)N[C@@H](C[C@@H]1CCNC1=O)C(=O)c1nc2ccccc2s1)C(C)(C)C yielded an IC50 [9] of 5000 nM.

For CC(C)(C)[C@H](NC(=O)C(F)(F)F)C(=O)N1C[C@H]2[C@@H]([C@H]1C(=O)N[C@H](C#N)C[C@@H]1CCNC1=O)C2(C)C [NIRMATRELVIR], the CC50 (Vero C1008) was > 500000 nM, the F [1] was 22.85% and the AUC [2] was 1029 ng·h/mL. The AUCt [3] was 1023 ng·h/mL, the Cmax [4] was 1819 ng/mL and the t1/2 [5] was 30.6 min. It also gave an AUC [6] of 2241 ng·h/mL, an AUCt [7] of 2240 ng·h/mL and a t1/2 [8] of 25.2 min.
